According to ChEMBL document CHEMBL1123867, “Anticonvulsant O-alkyl sulfamates. 2,3:4,5-Bis-O-(1-methylethylidene)-beta-D-fructopyranose sulfamate and related compounds” (1987):
The source made the active and inactive calls. No cut-off for these calls is given here.

Columns and labels:
[1] = system: Mus musculus; assay: Anticonvulsant activity by using a standard maximal electroshock test (MES) in mice, by intraperitoneal administration of the compound; assay type: functional; conditions: ip
Outline: (§1)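 Supramaximal electroshock: 50-mA current (60 Hz, 0.20 s) via corneal electrodes induced hind-limb tonic extension; inhibition of this component scored as activity. Mice dosed ip and/or po in aqueous solution or suspension (ca. 0.1% Tween 80, distilled water). Tested at 30, 60, 120 and 240 min (sometimes 45 min); ten mice per time point.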

[2] = system: Mus musculus; assay: Anticonvulsant activity following p.o. administration by standard maximal electroshock test in mice.; assay type: functional; conditions: po; outline: as §1
[3] = system: Mus musculus; assay: Percentage block of the hind-limb tonic-extensor seizure was determined after application of an electric shock to mice for 60 min followed by 100 mg/kg intraperitoneal dose; assay type: functional; outline: as §1
[4] = system: Mus musculus; assay: Percentage block of the hind-limb tonic-extensor seizure was determined after application of an electric shock to mice for 120 min followed by 100 mg/kg intraperitoneal dose; assay type: functional; outline: as §1
[5] = system: Mus musculus; assay: Percentage block of the hind-limb tonic-extensor seizure was determined after application of an electric shock to mice for 120 min followed by 200 mg/kg peroral dose; assay type: functional; conditions: route oral; outline: as §1
[6] = system: Mus musculus; assay: Percentage block of the hind-limb tonic-extensor seizure was determined after application of an electric shock to mice for 30 min followed by 200 mg/kg peroral dose; assay type: functional; conditions: route oral; outline: as §1
[7] = system: Mus musculus; assay: Percentage block of the hind-limb tonic-extensor seizure was determined after application of an electric shock to mice for 240 min followed by 100 mg/kg intraperitoneal dose; assay type: functional; outline: as §1
[8] = system: Mus musculus; assay: Percentage block of the hind-limb tonic-extensor seizure was determined after application of an electric shock to mice for 240 min followed by 200 mg/kg peroral dose; assay type: functional; conditions: route oral; outline: as §1
[9] = system: Mus musculus; assay: Percentage block of the hind-limb tonic-extensor seizure was determined after application of an electric shock to mice for 60 min followed by 200 mg/kg peroral dose; assay type: functional; conditions: route oral
Outline: (§2)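 Mouse MES test: supramaximal seizure from a 50-mA current (60 Hz, 0.20-s) through corneal electrodes. […] Ten mice per time point. Compound given in aqueous solution or in suspension in ca. 0.1% Tween 80 and distilled water. Free food and water except during testing.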

[10] = system: Mus musculus; assay: Anticonvulsant activity by using a standard maximal electroshock test (MES) in mice, by 100 mg/kg intraperitoneal administration; i= Inactive; assay type: functional, organism-based; design: dose 100 mg/kg; outline: as §1
[11] = system: Mus musculus; assay: Anticonvulsant activity by using a standard maximal electroshock test (MES) in mice, by 200 mg/kg intraperitoneal administration of the compound; I=inactive, 0-10% block; assay type: functional, organism-based; design: dose 200 mg/kg; outline: as §1
[12] = system: Mus musculus; assay: Anticonvulsant activity by using a standard maximal electroshock test (MES) in mice, by 400 mg/kg peroral administration of the compound; I=inactive, 0-10% block; assay type: functional, organism-based; design: dose 400 mg/kg; outline: as §1
[13] = system: Mus musculus; assay: Percentage block of the hind-limb tonic-extensor seizure was determined after application of an electric shock to mice for 60 min followed by 200 mg/kg intraperitoneal dose; assay type: functional; outline: as §2
[14] = system: Mus musculus; assay: Percentage block of the hind-limb tonic-extensor seizure was determined after application of an electric shock to mice for 60 min followed by 400 mg/kg peroral dose; assay type: functional; conditions: route oral; outline: as §2
[15] = system: Mus musculus; assay: Percentage block of the hind-limb tonic-extensor seizure was determined after application of an electric shock to mice for 120 min followed by 200 mg/kg intraperitoneal dose; assay type: functional; outline: as §1
[16] = system: Mus musculus; assay: Percentage block of the hind-limb tonic-extensor seizure was determined after application of an electric shock to mice for 120 min followed by 400 mg/kg peroral dose; assay type: functional; conditions: route oral; outline: as §1
[17] = system: Mus musculus; assay: Percentage block of the hind-limb tonic-extensor seizure was determined after application of an electric shock to mice for 30 min followed by 200 mg/kg intraperitoneal dose; assay type: functional; outline: as §1
[18] = system: Mus musculus; assay: Percentage block of the hind-limb tonic-extensor seizure was determined after application of an electric shock to mice for 30 min followed by 400 mg/kg peroral dose; assay type: functional; conditions: route oral; outline: as §1
[19] = system: Mus musculus; assay: Percentage block of the hind-limb tonic-extensor seizure was determined after application of an electric shock to mice for 240 min followed by 200 mg/kg intraperitoneal dose; assay type: functional; outline: as §1
[20] = system: Mus musculus; assay: Percentage block of the hind-limb tonic-extensor seizure was determined after application of an electric shock to mice for 240 min followed by 400 mg/kg peroral dose; assay type: functional; conditions: route oral; outline: as §1
[21] = system: Mus musculus; assay: Anticonvulsant activity by using a standard maximal electroshock test (MES) in mice, by 100 mg/kg intraperitoneal administration of the compound; i =inactive; assay type: functional, organism-based; design: dose 100 mg/kg; outline: as §1
[22] = system: Mus musculus; assay: Anticonvulsant activity by using a standard maximal electroshock test (MES) in mice, by 100 mg/kg intraperitoneal administration; i=inactive; assay type: functional, organism-based; design: dose 100 mg/kg; outline: as §1
[23] = system: Mus musculus; assay: Percentage block of the hind-limb tonic-extensor seizure was determined after application of an electric shock to mice for 30 min followed by 100 mg/kg intraperitoneal dose; assay type: functional; outline: as §1
[24] = system: Mus musculus; assay: Anticonvulsant activity by using a standard maximal electroshock test (MES) in mice, by 100 mg/kg intraperitoneal administration of the compound; I=inactive, 0-10% block; assay type: functional, organism-based; design: dose 100 mg/kg; outline: as §1
[25] = system: Mus musculus; assay: Anticonvulsant activity by using a standard maximal electroshock test (MES) in mice, by 200 mg/kg peroral administration of the compound; I=inactive, 0-10% block; assay type: functional, organism-based; design: dose 200 mg/kg; outline: as §1
[26] = system: Mus musculus; assay: Percentage block of the hind-limb tonic-extensor seizure was determined after application of an electric shock to mice for 30 min followed by 50 mg/kg intraperitoneal dose; assay type: functional; outline: as §1
[27] = system: Mus musculus; assay: Percentage block of the hind-limb tonic-extensor seizure was determined after application of an electric shock to mice for 60 min followed by 50 mg/kg intraperitoneal dose; assay type: functional; outline: as §2
[28] = system: Mus musculus; assay: Percentage block of the hind-limb tonic-extensor seizure was determined after application of an electric shock to mice for 120 min followed by 100 mg/kg peroral dose; assay type: functional; conditions: route oral; outline: as §1
[29] = system: Mus musculus; assay: Percentage block of the hind-limb tonic-extensor seizure was determined after application of an electric shock to mice for 30 min followed by 100 mg/kg peroral dose; assay type: functional; conditions: route oral; outline: as §1
[30] = system: Mus musculus; assay: Percentage block of the hind-limb tonic-extensor seizure was determined after application of an electric shock to mice for 120 min followed by 50 mg/kg intraperitoneal dose; assay type: functional; outline: as §1
[31] = system: Mus musculus; assay: Percentage block of the hind-limb tonic-extensor seizure was determined after application of an electric shock to mice for 240 min followed by 100 mg/kg peroral dose; assay type: functional; conditions: route oral; outline: as §1
[32] = system: Mus musculus; assay: Percentage block of the hind-limb tonic-extensor seizure was determined after application of an electric shock to mice for 240 min followed by 50 mg/kg intraperitoneal dose; assay type: functional; outline: as §1
[33] = system: Mus musculus; assay: Percentage block of the hind-limb tonic-extensor seizure was determined after application of an electric shock to mice for 60 min followed by 100 mg/kg peroral dose; assay type: functional; conditions: route oral; outline: as §2
[34] = system: Mus musculus; assay: Anticonvulsant activity by using a standard maximal electroshock test (MES) in mice, by 100 mg/kg intraperitoneal administration of the compound; I =inactive; assay type: functional, organism-based; design: dose 100 mg/kg; outline: as §1

| SMILES | ED50 [1] [mg/kg] | ED50 [2] [mg/kg] | Block [3] [%] | Block [4] [%] | Block [5] [%] | Block [6] [%] | Block [7] [%] | Block [8] [%] | Block [9] [%] | Block [13] [%] | Block [14] [%] | Block [15] [%] | Block [16] [%] | Block [17] [%] | Block [18] [%] | Block [19] [%] | Block [20] [%] | further results |
| --- | --- | --- | --- | --- | --- | --- | --- | --- | --- | --- | --- | --- | --- | --- | --- | --- | --- | --- |
| NS(=O)(=O)OCC1COc2ccccc2O1 (stereo not drawn) | ~100 | 118 | 60 | 30 | 80 | 100 | 0 | 80 | 100 |  |  |  |  |  |  |  |  |  |
| CC1(C)OC2C3OC(C)(C)O[C@]3(CO)OC[C@H]2O1 (stereo partly drawn) |  |  |  |  |  |  |  |  |  | 0 | 0 | 0 | 0 | 0 | 0 | 0 | 0 | ED50 [10]: inactive; ED50 [11]: inactive; ED50 [12]: inactive |
| CC1(COS(N)(=O)=O)CCCCC1 | 270 | ~400 |  |  |  |  |  |  |  | 30 | 40 | 20 | 80 | 30 | 50 | 20 | 30 |  |
| COC1(COS(N)(=O)=O)OC(CO)[C@@H](O)C1O (stereo partly drawn) |  |  |  |  |  |  |  |  |  |  |  |  |  |  |  |  |  | ED50 [21]: inactive |
| CC1(C)OC2C3OC(C)(C)O[C@]3(COC(=O)Nc3ccccc3)OC[C@H]2O1 (stereo partly drawn) |  |  |  |  |  |  |  |  |  | 0 | 0 | 0 | 0 | 0 | 0 | 0 | 0 | ED50 [22]: inactive; ED50 [11]: inactive; ED50 [12]: inactive |
| CC1(C)O[C@@H]2[C@H](O1)[C@H]1OC(C)(C)OC1O[C@@H]2COS(N)(=O)=O (stereo partly drawn) | 175 | > 200 |  |  |  |  |  |  |  | 40 | 80 | 50 | 90 | 20 | 50 | 30 | 80 |  |
| CC1(C)OCC(COS(N)(=O)=O)O1 (stereo not drawn) | ~100 | ~75 | 70 | 90 | 100 | 70 | 70 | 100 | 90 |  |  |  |  |  |  |  |  | Block [23]: 50% |
| CC1(C)OC2C3OC(C)(C)O[C@]3(COS(=O)(=O)Nc3ccccc3)OC[C@H]2O1 (stereo partly drawn) |  |  | 0 | 0 | 0 | 0 | 0 | 0 | 0 |  |  |  |  |  |  |  |  | ED50 [24]: inactive; ED50 [25]: inactive; Block [23]: 0% |
| CC1(C)O[C@@H]2CO[C@@]3(COS(=O)(=O)N=[N+]=[N-])OC(C)(C)OC3[C@@H]2O1 (stereo partly drawn) | > 100 | ~200 | 40 | 50 | 70 | 30 | 30 | 100 | 50 |  |  |  |  |  |  |  |  | Block [23]: 20% |
| NS(=O)(=O)OCC1CCc2ccccc2C1 (stereo not drawn) | 56 | 82 |  |  |  |  |  |  |  |  |  |  |  |  |  |  |  | Block [26]: 30%; Block [27]: 50%; Block [28]: 80%; Block [29]: 80%; Block [30]: 0%; Block [31]: 30%; Block [32]: 0%; Block [33]: 80% |
| CC1(C)OC2C(OS(N)(=O)=O)C3(COC(C)(C)O3)OC[C@H]2O1 (stereo partly drawn) |  |  |  |  |  |  |  |  |  |  |  |  |  |  |  |  |  | ED50 [34]: inactive |
